An excerpt weighted towards active compounds, which were near 2.7% of everything screened.
p97 inhibitor – inhibitors of human p97 ATPase; recombinant p97 ATPase, Kinase-Glo ATP luminescence, 3 h; inhibition, % at 8 µM; 0.42% of 220,000 active; AID 1481; in the data active = inhibition above about 15%;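 also: 0% = DMSO vehicle and 100% = wells lacking enzyme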
L929 necroptosis – blocks zVAD induced death of L929 cells. L929 zVAD necroptosis rescue, ATP luminescence, 24 h; with zVAD 60 µM. viability rescue, % at 10 µM. 0.38% of 220,000 active;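 active = activation, scaled between plate controls, above about 75%, limit read from the data; inactive = activation under that limit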;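 also: 0% = zVAD with DMSO and 100% = DMSO alone without zVAD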
RBBP9 inhibitor – inhibitors of human serine hydrolase RBBP9 | recombinant RBBP9, FP-Rh probe fluorescence polarization | AID 1515 | inhibition, % at 7.94 µM | 0.2% of 220,000 active;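 active = inhibition above the campaign mean of all tested compounds plus 3 SD, cut at about 14% in these data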;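 also: plate controls were DMSO wells with RBBP9 for no effect and wells lacking RBBP9 protein for full effect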
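System: RBBP9 protein / Quantity: 2.5 µM RBBP9 dispensing solution, before mixing / Also added: Serine-hydrolase probe FP-Rh, 375 nM pre-mixing / Dosing: 7.94 µM single dose, 0.794% DMSO / Timing: enzyme-compound preincubation 30 min, then probe labeling 45 min, 25 °C / Signal: FP readout at 525/598 nm / Controls: DMSO-treated enzyme wells and wells lacking RBBP9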
Wee1 stabilizer – inhibitors of human Wee1 degradation | P30291 | HeLa Luc-Wee1K328M stability, luciferase luminescence; 100% = proteasome inhibitor MG132 effect | reporter increase, % at 5 µM | 1.2% of 220,000 active | AID 1321;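 active = activation above the mean of all tested compounds plus 3 SD, set per screening run, cut at about 8.8% in these data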;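 also: cells exposed to compound for 20 h before luminescence read; 0% = DMSO alone and 100% = MG132 at 30 µM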
Target sequence (P30291 whole entry K328M): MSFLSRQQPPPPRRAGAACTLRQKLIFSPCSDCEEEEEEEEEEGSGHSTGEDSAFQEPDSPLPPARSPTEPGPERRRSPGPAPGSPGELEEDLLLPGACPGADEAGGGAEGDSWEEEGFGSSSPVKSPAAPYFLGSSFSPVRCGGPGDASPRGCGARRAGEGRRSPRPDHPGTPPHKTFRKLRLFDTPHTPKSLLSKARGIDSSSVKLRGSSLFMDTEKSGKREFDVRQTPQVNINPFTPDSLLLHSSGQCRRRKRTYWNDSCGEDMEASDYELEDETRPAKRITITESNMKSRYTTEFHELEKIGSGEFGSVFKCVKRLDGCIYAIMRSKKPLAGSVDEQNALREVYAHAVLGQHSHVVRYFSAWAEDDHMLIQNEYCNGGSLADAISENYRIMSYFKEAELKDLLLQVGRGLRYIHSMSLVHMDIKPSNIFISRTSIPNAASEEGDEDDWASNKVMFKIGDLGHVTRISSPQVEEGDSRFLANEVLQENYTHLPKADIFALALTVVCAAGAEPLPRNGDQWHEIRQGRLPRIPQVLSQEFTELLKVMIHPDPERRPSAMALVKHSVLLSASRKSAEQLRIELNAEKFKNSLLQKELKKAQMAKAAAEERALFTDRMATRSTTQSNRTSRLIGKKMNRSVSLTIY
TNF death inh – inhibitors of TNF-alpha induced necroptosis in Jurkat FADD-/- cells; Jurkat FADD-/- TNF necroptosis rescue, ATP luminescence, 24 h; 0 = TNF only, 100 = no-TNF cells; activation (protection from cell death), % at 10 µM; 0.068% of 220,000 active;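 active = activation, meaning protection from cell death, of at least 50% relative to plate controls; inactive = activation below 50%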;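 also: necroptosis triggered by 40 ng/mL TNF-alpha added together with compound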
PfM18AAP inh-1 – blocks P. falciparum M18 aspartyl aminopeptidase; 1.2% of 290,000 active; recombinant PfM18AAP, H-Glu-NHMec fluorogenic cleavage; inhibition, % at 7.35 µM;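 active = inhibition above the campaign mean inhibition over all tested compounds plus 3 SD, cut at about 28% in these data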;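 also: 0% = plate median of test compound wells and 100% = 2 mM ZnCl2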
PfM18AAP inh-2 – confirmation of Plasmodium falciparum M18 aspartyl aminopeptidase inhibitors; shares compounds with PfM18AAP inh-1; recombinant PfM18AAP, H-Glu-NHMec fluorogenic cleavage; inhibition, % at 7.35 µM; 28% of 2,400 active;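 active = mean inhibition over replicate wells above the hit cutoff set for the earlier primary screen, cut at about 29% in these data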;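 also: 0% = median of test compound wells and 100% = 2 mM ZnCl2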
CTSL1 confirm – counter-screen for PFM18AAP inhibitors: confirmation of human cathepsin L inhibitors; shares compounds with PfM18AAP inh-1; purified cathepsin L1, Z-Leu-Arg-MCA fluorescence; inhibition, % at 5.96 µM; 2,400 tested, under 10 active; AID 2178;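 active = average inhibition across replicates above the hit cutoff set in the earlier primary screen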;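 also: 0% = median of test compound wells and 100% = Z-Phe-Ala-diazomethylketone 1 µM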
Starred values were filed as active, the others as inactive; . = not tested or not shown.

SMILES	p97 inhibitor	L929 necroptosis	RBBP9 inhibitor	Wee1 stabilizer	TNF death inh	PfM18AAP inh-1	PfM18AAP inh-2	CTSL1 confirm
CCOC(=O)[C@@H]1[C@H]2COc3ccccc3[C@@H]2N2C(=O)N(c3ccc(OC)cc3)C(=O)[C@@]12C	.	.	.	.	.	5.3	.	.
Cc1cc(C)cc(NC(=O)CN2C(=O)NC(C)(c3ccccc3)C2=O)c1 (centres undefined)	-3.8	0.3	-10.7	1.3	0.9	7.6	.	.
O=C(NCCCN1CCOCC1)c1cc(-c2cccs2)on1	0.5	26.1	2.0	1.4	-8.1	-7.8	.	.
CC1(C)C2C/C(=N\O)C(C)(/[N+]([O-])=C/c3cccc([N+](=O)[O-])c3)CC21 (centres undefined)	-0.1	-1.1	2.9	-3.9	-5.0	0.6	.	.
COc1cc(/C=N/n2c(-c3ccccc3)n[nH]c2=S)cc(OC)c1O	6.8	-0.4	0.5	0.1	3.2	31.8*	-7.3	-3.1
CCn1c(SCc2ccc(C(=O)Nc3nccs3)cc2)nnc1-c1ccc(NC(C)=O)cc1	0.1	0.6	-7.2	1.8	12.8	2.7	.	.
CCCN1CCN(C(=O)c2oc3ccccc3c2NC(=O)C2CC2)CC1	.	.	.	.	.	-2.2	.	.
Cc1ccc(NC(=O)NNC(=O)c2cccs2)cc1	8.9	1.6	-7.9	-2.1	2.5	50.8*	27.0	2.6
COC(=O)COc1c(Cl)cc(C(c2c(C)[nH][nH]c2=O)c2c(C)[nH][nH]c2=O)cc1OC	.	.	.	.	.	33.5*	13.1	-0.2
COc1ccc(/C(C)=N/NC(=O)c2nc(C)cc(C)n2)cc1	-3.0	-0.3	-4.4	1.2	-1.0	5.3	.	.
CCOC(=O)Cc1nnc(NC(=O)c2ncn[nH]2)s1	-4.0	-0.5	-3.5	-0.3	0.2	46.0*	0.3	-3.9
O=C1CCC/C(=N/NC(=O)c2ccc(NS(=O)(=O)c3cccs3)cc2)C1	-2.9	-1.0	-4.5	0.4	0.0	23.3	.	.
COc1ccc(/C=N/Nc2ncnc(Cl)c2N)cc1OC	2.9	39.5	-3.9	0.7	11.8	35.2*	-44.6	2.3
Cc1ccc(CNc2ccc3c(c2)ncn3C(C)(C)C)cc1	0.2	3.0	-2.4	-1.4	2.2	33.1*	2.5	0.9
CC(=O)Nc1nnc(-c2ccc(Cl)s2)o1	3.3	1.1	-7.3	0.4	0.6	-1.2	.	.
CCOC(=O)C(C)Oc1ccc(NC(=O)C(Cl)Cl)cc1 (centres undefined)	7.3	0.4	-3.4	-3.4	3.7	1.0	.	.
CC(C)C(=O)N(c1ccc2oc(=O)sc2c1)S(=O)(=O)c1ccccc1	-3.8	-0.2	-4.7	2.6	-1.5	-4.3	.	.
CCOC(=O)CC1Sc2ccccc2NC1=S (centres undefined)	-4.1	-1.0	-10.5	0.5	1.3	36.6*	-16.0	7.5
O=C(Nc1c(F)cccc1F)C1CCN(C(=O)c2cccs2)CC1	.	.	.	.	.	-9.3	.	.
O=C(CSc1nc2ccccc2c(=O)[nH]1)c1ccc(O)c(O)c1	6.8	0.0	-0.8	0.2	-0.5	65.1*	68.0*	1.7
COc1cccc(NCc2cc(=O)oc3cc(C)c(C(C)C)cc23)c1	.	.	.	.	.	19.1	.	.
CC1=NN(c2ccccc2)C(=O)/C1=C\c1cc(C)n(-c2cccnc2)c1C	-2.9	0.3	-9.0	-1.9	-1.6	-4.6	.	.
O=c1cccccc1NCc1ccccc1	3.7	-0.2	2.8	-1.6	-0.9	41.9*	-40.7	3.0
O=C(O)CCC(=O)Nc1ccc(N2CCCCCC2)cc1	3.8	-0.5	7.7	-2.6	-1.7	43.8*	-1.0	1.1
O=C(NCCCN1CCOCC1)c1sc2cc([N+](=O)[O-])ccc2c1Cl	-0.4	4.7	4.3	-1.0	2.4	59.2*	33.4*	-2.5
SMILES	p97 inhibitor	L929 necroptosis	RBBP9 inhibitor	Wee1 stabilizer	TNF death inh	PfM18AAP inh-1	PfM18AAP inh-2	CTSL1 confirm
O=C1NC(=S)SC1=C1CCCC1	-4.0	0.6	-16.0	-1.3	-0.1	35.7*	-31.9	3.2
Cc1ccccc1C(=O)Nn1cnnc1	.	.	.	.	.	33.0*	23.6	-4.1
C/C(=N/O)c1no[n+]([O-])c1/C(C)=N\O	10.6	-0.2	-11.6	0.3	3.0	3.8	.	.
COc1ccc(C)cc1NC(=O)NNC(=O)C(C)Oc1ccc([N+](=O)[O-])cc1 (centres undefined)	.	.	.	.	.	3.1	.	.
N#CC1=C(N)SC(N)=C(C#N)C1C1CC=CCC1 (centres undefined)	3.7	0.1	0.2	0.6	-0.7	35.8*	-10.8	-2.9
COc1cccc(OC)c1C(=O)NC(=O)NNc1cc(C(F)(F)F)cc(C)n1	.	.	.	.	.	40.4*	-0.9	2.8
